In ChEMBL document CHEMBL4831478, “Bispecific Estrogen Receptor α Degraders Incorporating Novel Binders Identified Using DNA-Encoded Chemical Library Screening” (J Med Chem, 2021):
Calls of active or inactive are those of the source. The calls are words filed in the database; no cut-off is given here.

Tests used:
[1] = AUCinfinity in CD1 mouse at 10 mg/kg, sc administered as single dose […]; assay type: ADME, organism-based; set-up: route subcutaneous, dose 10 mg/kg; conditions: in vivo
[2] = Plasma protein binding in human; assay type: ADME, cell-free; conditions: read-out: PPB
[3] = Drug uptake in CD1 mouse tumor xenografted with human MCF7 cells 10 mg/kg, sc measured after 3 hrs post last dose; conditions: in vivo
Estrogen receptor [4] = molecular target: T1, Estrogen receptor (Homo sapiens, UniProt P03372); experiment: Induction of ERalpha degradation in human MCF7 cells assessed as decrease in ERalpha protein expression incubated for 24 hrs by Western blot analysis; assay type: cell-based
T1 sequence (P03372 whole entry): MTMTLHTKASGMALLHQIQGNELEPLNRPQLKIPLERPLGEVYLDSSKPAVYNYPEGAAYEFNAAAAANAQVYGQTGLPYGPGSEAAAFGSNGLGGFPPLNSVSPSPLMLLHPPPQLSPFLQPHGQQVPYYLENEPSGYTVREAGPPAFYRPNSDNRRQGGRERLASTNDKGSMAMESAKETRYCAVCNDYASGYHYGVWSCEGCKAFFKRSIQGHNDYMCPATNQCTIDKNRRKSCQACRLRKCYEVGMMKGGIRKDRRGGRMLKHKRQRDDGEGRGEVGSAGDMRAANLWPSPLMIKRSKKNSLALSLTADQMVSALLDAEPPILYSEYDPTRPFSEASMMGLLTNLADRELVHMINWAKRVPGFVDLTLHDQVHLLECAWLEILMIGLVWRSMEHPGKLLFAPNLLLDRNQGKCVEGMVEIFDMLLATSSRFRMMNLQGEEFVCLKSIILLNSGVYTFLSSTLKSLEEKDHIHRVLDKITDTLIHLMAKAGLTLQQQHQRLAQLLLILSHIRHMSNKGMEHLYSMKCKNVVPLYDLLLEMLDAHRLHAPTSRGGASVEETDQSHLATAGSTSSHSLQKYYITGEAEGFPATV

[5] = Cmax in CD1 mouse at 10 mg/kg, sc administered as single dose […]; assay type: ADME, organism-based; set-up: route subcutaneous, dose 10 mg/kg; conditions: in vivo
Estrogen receptor [6] = molecular target: T1, Estrogen receptor; experiment: (§1) Antagonist activity at ERalpha in human MCF7 cells assessed as reduction in PGR gene expression incubated for 24 hrs by qPCR analysis; assay type: cell-based
Outline: (§2)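 MCF7 cells in complete media, incubated 72 h, then dosed in a 6-point series (0.5% DMSO final) for 24 h at 37 °C. RNA extracted, cDNA made, TaqMan qPCR for progesterone receptor normalized to TBP. Comparative CT (ΔΔCT) used for dose-response curves.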

[7] = molecular target: T2, Estrogen receptor (Homo sapiens) (UniProt P03372); experiment: as §1; assay type: cell-based; conditions: filed as antagonist; outline: as §2
T2 sequence (whole entry): T1 sequence (P03372 whole entry)

[8] = Half life in CD1 mouse at 0.3 mg/kg, iv administered as cassette dosing […]; assay type: ADME, organism-based; conditions: in vivo
Homo sapiens = species on record: Homo sapiens; experiment: Selectivity index, ratio of DC50 for induction of ERalpha degradation in human MCF7 cells in presence of VHL298 to DC50 for induction of ERalpha degradation in human MCF7 cells; assay type: cell-based
Outline: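 MCF7 cells were treated with a PROTAC dose series, alone or co-treated with the VHL ligand VHL298 (5 μM), for 48 h in total before collection. ERα degradation DC50 was determined under both conditions and the two values compared as a ratio.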

[9] = Bioavailability in CD1 mouse at 10 mg/kg, sc administered as single dose […]; assay type: ADME, organism-based; conditions: in vivo
Mus musculus = experiment: Induction of ERalpha degradation in CD1 mouse xenografted with human MCF7 cells assessed as reduction in ERalpha level at 10 mg/kg, sc measured after 3 days by Western blotting analysis; assay type: functional, organism-based; conditions: time 3.0 day
[10] = Apparent permeability of compound across apical to basolateral side in MDCK cells; assay type: ADME, cell-based, Canis lupus familiaris; conditions: dog
MCF7 [11] = experiment: Antiproliferative activity against human MCF7 cells assessed as growth inhibition preincubated with estradiol for 30 mins followed by compound addition and measured after 72 hrs by CellTiter-Glo assay; assay type: functional
[12] = Clearance in CD1 mouse at 0.3 mg/kg, iv administered as cassette dosing […]; assay type: ADME, organism-based; conditions: in vivo
Estrogen receptor [13] = molecular target: Estrogen receptor (Homo sapiens, UniProt P03372, S463P); experiment: Binding affinity to ERalpha S463P mutant (unknown origin) expressed in Escherichia coli preincubated for 15 mins followed by ligand addition and measured after 1 hr by fluorescent polarization assay
Sequence of Estrogen receptor (Homo sapiens, UniProt P03372, S463P) (P03372 whole entry S463P, the tested form may be a part): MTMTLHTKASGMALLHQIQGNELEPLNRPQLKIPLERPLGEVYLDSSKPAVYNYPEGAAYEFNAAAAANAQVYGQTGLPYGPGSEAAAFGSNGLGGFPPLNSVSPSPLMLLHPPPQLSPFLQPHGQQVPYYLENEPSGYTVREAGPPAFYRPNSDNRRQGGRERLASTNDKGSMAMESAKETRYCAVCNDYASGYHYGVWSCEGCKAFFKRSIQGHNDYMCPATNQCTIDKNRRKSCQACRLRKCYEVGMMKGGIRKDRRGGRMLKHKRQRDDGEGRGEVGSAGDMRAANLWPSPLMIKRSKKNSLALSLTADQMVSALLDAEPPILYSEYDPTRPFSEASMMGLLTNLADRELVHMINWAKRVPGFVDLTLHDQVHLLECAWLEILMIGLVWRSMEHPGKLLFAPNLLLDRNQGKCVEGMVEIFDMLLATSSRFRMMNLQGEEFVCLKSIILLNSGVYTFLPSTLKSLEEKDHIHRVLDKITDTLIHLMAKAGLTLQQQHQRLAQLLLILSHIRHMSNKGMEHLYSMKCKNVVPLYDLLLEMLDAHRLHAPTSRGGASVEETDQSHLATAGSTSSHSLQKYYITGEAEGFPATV
Outline: (§3)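 ERα LBD (aa 307–554), WT or D538G, S463P, Y537S, with N-terminal Avi-Tev-His tag, expressed in E. coli T7 Express (20 °C, 12 h, IPTG). Purified by Ni-NTA then size exclusion. Compound preincubated with protein 15 min, fluorescent ligand added, 1 h at room temperature. FP read ex 485/em 535 nm; duplicate runs averaged.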

MDA-MB-231 = experiment: Antiproliferative activity against human MDA-MB-231 cells assessed as growth inhibition incubated for 7 days by CellTiter-Glo assay; assay type: functional; conditions: MDA-MB-231, 168 h, time 7 day
Outline: (§4)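 Breast lines from ATCC, maintained in ATCC-specified media, treated with increasing compound doses in full-serum (complete) media for 7 days. Relative cell number measured by CellTiter-Glo ATP read-out.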

[14] = Half life in CD1 mouse at 10 mg/kg, sc administered as single dose […]; assay type: ADME, organism-based; conditions: in vivo
[15] = Cytotoxicity against human MCF-10A cells assessed as growth inhibition incubated for 7 days by CellTiter-Glo assay; assay type: cell-based; conditions: time 7 day; outline: as §4
[16] = Solubility of compound; assay type: physicochemical
Estrogen receptor [17] = molecular target: Estrogen receptor (Homo sapiens, UniProt P03372, D538G); experiment: Binding affinity to ERalpha D538G mutant (unknown origin) expressed in Escherichia coli preincubated for 15 mins followed by ligand addition and measured after 1 hr by fluorescent polarization assay; outline: as §3
Sequence of Estrogen receptor (Homo sapiens, UniProt P03372, D538G) (P03372 whole entry D538G): as the sequence (P03372 whole entry S463P, the tested form may be a part) above, with P463S, D538G counted along it

Estrogen receptor [18] = molecular target: T1, Estrogen receptor; experiment: Induction of ERalpha degradation in human MCF7 cells assessed as decrease in ERalpha protein expression preincubated for 2 hrs followed by compound washout and measured after 22 hrs by Western blotting analysis; assay type: cell-based
Outline: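 MCF7 in-cell western: 2 h compound treatment, washout, cells collected 22 h later, compared with continuous 24 h treatment; ERα normalized to tubulin.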

MCF7 [19] = experiment: Antitumor activity against human MCF7 cells xenografted in CD1 mouse assessed as tumor growth inhibition at 10 mg/kg, sc administered once daily for 28 days by caliper method; assay type: functional; conditions: 672 h, time 28 day, read-out: TGI
Outline: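 Mice implanted with 17β-estradiol pellets (0.18 mg) 2 days before sc right-flank inoculation of 10×10^6 MCF-7 cells in PBS/Matrigel (50:50). Randomized at mean tumor 165 mm³, 8 per group. Dosed 10 mg/kg sc qd; fulvestrant reference 3 mg/mouse sc weekly. Caliper measurements twice weekly, V = 0.5a×b². TGI from medians. Body weight recorded before each dosing.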

[20] = Volume of distribution at steady state in CD1 mouse at 0.3 mg/kg, iv administered as cassette dosing […]; assay type: ADME, organism-based; conditions: in vivo, read-out: Vdss
Estrogen receptor [21] = molecular target: Estrogen receptor (Homo sapiens, UniProt P03372, Y537S); experiment: Binding affinity to ERalpha Y537S mutant (unknown origin) expressed in Escherichia coli preincubated for 15 mins followed by ligand addition and measured after 1 hr by fluorescent polarization assay; outline: as §3
Sequence of Estrogen receptor (Homo sapiens, UniProt P03372, Y537S) (P03372 whole entry Y537S): as the sequence (P03372 whole entry S463P, the tested form may be a part) above, with P463S, Y537S counted along it

AUC(0-inf) [1]: 14.6 µM·h
fraction unbound [2]: < 0.004
Drug uptake [3]: Active
DC50 (Estrogen receptor [4]): 4.5 nM
Cmax [5]: 2130 nM
EC50 (Estrogen receptor [6]): 27 nM
Activity [7]: Dose-Dependent Effect
half-life [8]: 8.7 h
bioavailability [9]: > 100%
Papp A→B [10]: < 0.1 ×10⁻⁶ cm/s
GI50 (MCF7 [11]): > 10000 nM
clearance [12]: 23 mL/min/kg
IC50 (Estrogen receptor [13]): 203 nM
GI50 (MDA-MB-231): > 10000 nM
half-life [14]: 17 h
solubility [16]: < 0.2 µM
IC50 (Estrogen receptor [17]): 517 nM
DC50 (Estrogen receptor [18]): 37 nM
Vd [20]: 4.82 L/kg
IC50 (Estrogen receptor [21]): 419 nM
Compound: Cc1ncsc1-c1ccc([C@@H](C)NC(=O)[C@@H]2C[C@@H](O)CN2C(=O)[C@H](NC(=O)COCCOCc2cn(CCOc3ccc(N(Cc4cccc(O)c4Cl)CC4(c5ccccc5F)CCCC4)cc3)nn2)C(C)(C)C)cc1
Selectivity Index (Homo sapiens): 8
Activity (Mus musculus): Active
GI50 at 168 h [15]: > 10000 nM
inhibition in vivo at 10 mg/kg (MCF7 [19]): 30.8%
